Test results as given in PMC9290582 (British Journal of Clinical Pharmacology, 2021).

Columns and labels:
[1] = test system: Bruton tyrosine kinase (BTK); conditions: cited from earlier work
[2] = Model-predicted steady-state exposure and covariate effects; type: in vivo, human; conditions: for Reduction of AUC24h,ss by coadministration of PPIs: population PK study; for Exposure lower with concomitant PPI use: relative to a reference patient
How it was run: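 Exposure simulated stochastically from the final population PK model at 100 mg BID. AUC24h,ss and Cmax,ss were reported as model-predicted medians (90% prediction interval) relative to a reference patient: B-cell malignancy, ECOG PS 0 or 1, no concomitant PPI. A covariate effect was deemed not relevant if its change and 95% CI fell within 0.8–1.25.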

[3] = cited from earlier work
[4] = Population pharmacokinetic analysis; type: in vivo, human; conditions: for CL/F, apparent clearance / Vp/F, apparent peripheral volume of distribution: parent; for Covariate effect ECOG 2—CL/F / Covariate effect Healthy subject—CL/F / Covariate effect Healthy subject—Vp/F / Covariate effect PPI—F1 (relative bioavailability): relative change (1 + estimate)
How it was run: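 Model: 2-compartment, 5-transit absorption chain, first-order absorption and elimination. Metabolite formation was CL/F × fraction metabolized, fixed at 0.4. BSV and BOV were exponential; residual error was additive on log scale. Precision was checked by bootstrap.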

[5] = high-calorie meal vs. fasting conditions; cited from earlier work
[6] = cited from earlier work; remark: listed apart in the source
[7] = healthy subjects; ref data on file; cited from earlier work
[8] = bootstrap 50th [2.5th, 97.5th percentile]
[9] = final model fixed effect, estimate (%RSE)
[10] = final model, bootstrap 50th [2.5th, 97.5th percentile]
[11] = relative to a reference cancer population

In the case of `CC#CC(=O)NCCCC(=O)c1nc(-c2ccc(C(=O)Nc3ccccn3)cc2)c2c(N)nccn12` [ACP‐5862], the “Potency for BTK inhibition relative to acalabrutinib” value [1] is listed as “approximately half as potent as acalabrutinib”, the “Reduction of AUC24h,ss by coadministration of PPIs” value [2] is listed as 36% and the “Exposure lower with concomitant PPI use” value [2] is listed as 36%. The “Mean exposure relative to that of acalabrutinib” value [3] was “approximately 2 fold”, the “BSV CLM/F” value [4, 8] was 13.1 [9.22, 20.2] CV% and the “BSV QM/F” value [4, 8] was 40 [23.8, 59.2] CV%. For the same compound, the “BSV VcM/F” value [4, 8] was 53.3 [36.9, 71.1] CV%, the “BSV VpM/F” value [4, 8] was 21.2 [15.3, 41.2] CV% and the “BSV CLM/F” value ([4]; estimate (%RSE)) was 11.8 (21.1) CV%. The “BSV QM/F” value ([4]; estimate (%RSE)) was 40.7 (14.4) CV%, the “BSV VcM/F” value ([4]; estimate (%RSE)) was 47.2 (12.1) CV% and the “BSV VpM/F” value ([4]; estimate (%RSE)) was 19.2 (30.5) CV%. The “CLM/F, apparent clearance metabolite” value [4, 9] was 21.8 (1.98) L/h, the “VcM/F, apparent central volume of distribution metabolite” value [4, 9] was 22.7 (6.66) L and the “VpM/F, apparent peripheral volume of distribution metabolite” value [4, 9] was 89.2 (4.58) L. For the same compound, the “CLM/F, apparent clearance metabolite” value [4, 10] was 21.6 [20.2, 22.6] L/h, the “VcM/F, apparent central volume of distribution metabolite” value [4, 10] was 22.7 [19.5, 25.8] L and the “VpM/F, apparent peripheral volume of distribution metabolite” value [4, 10] was 88.1 [77.6, 97] L.
In the case of `CC#CC(=O)N1CCC[C@H]1c1nc(-c2ccc(C(=O)Nc3ccccn3)cc2)c2c(N)nccn12` [acalabrutinib], the “Effect of a high-calorie meal on Cmax” value [5] is listed as “delayed and decreased”, the “Effect of a high-calorie meal on mean AUC” value [5] is listed as “similar” and the “Solubility dependence on pH” value [6] is listed as “decreases with increasing gut pH”. The “Decrease of AUC on coadministration with omeprazole (PPI)” value [7] was 43%, the “Reduction of AUC24h,ss by coadministration of PPIs” value [2] was 36% and the “AUC24h,ss higher in subjects with ECOG PS ≥ 2” value [2, 11] was 21%. The “AUC24h,ss lower in healthy subjects” value [2, 11] was 32%, the “Cmax,ss higher in subjects with ECOG PS ≥ 2” value [2, 11] was 14% and the “Cmax,ss lower in healthy subjects” value [2, 11] was 24%. The “Exposure lower with concomitant PPI use” value [2] was 36%, the “BOV F1 (between-occasion variability, relative bioavailability)” value [4, 8] was 55.3 [50.4, 61.1] CV% and the “BOV MTT (between-occasion variability)” value [4, 8] was 119 [104, 137] CV%. The “BSV CL/F (between-subject variability)” value [4, 8] was 24.1 [20.4, 28] CV%, the “BSV Vc/F” value [4, 8] was 284 [225, 367] CV% and the “BSV Vp/F” value [4, 8] was 33.9 [25, 42.4] CV%. The “BOV F1 (between-occasion variability, relative bioavailability)” value ([4]; estimate (%RSE)) was 56.1 (1.80) CV%, the “BOV MTT (between-occasion variability)” value ([4]; estimate (%RSE)) was 118 (2.39) CV% and the “BSV CL/F (between-subject variability)” value ([4]; estimate (%RSE)) was 23.8 (5.86) CV%. The “BSV Vc/F” value ([4]; estimate (%RSE)) was 270 (6.51) CV%, the “BSV Vp/F” value ([4]; estimate (%RSE)) was 33.7 (6.96) CV% and the “Ka, first-order absorption rate constant” value [4, 9] was 1.48 (2.63) h^−1. For the same compound, the “MTT, mean transit time” value [4, 9] was 0.459 (4.16) h, the “CL/F, apparent clearance” value [4, 9] was 134 (1.97) L/h and the “Vp/F, apparent peripheral volume of distribution” value [4, 9] was 110 (3.45) L. The “Ka, first-order absorption rate constant” value [4, 10] was 1.48 [1.41, 1.55] h^−1, the “MTT, mean transit time” value [4, 10] was 0.460 [0.426, 0.492] h and the “CL/F, apparent clearance” value [4, 10] was 132 [126, 139] L/h. The “Vp/F, apparent peripheral volume of distribution” value [4, 10] was 108 [97.6, 120] L, the “Covariate effect ECOG 2—CL/F” value [4, 8] was −0.158 [−0.274, −0.032] and the “Covariate effect Healthy subject—CL/F” value [4, 8] was 0.467 [0.367, 0.569]. For the same compound, the “Covariate effect Healthy subject—Vp/F” value [4, 8] was −0.554 [−0.6, −0.496], the “Covariate effect PPI—F1 (relative bioavailability)” value [4, 8] was −0.368 [−0.49, −0.228] and the “Covariate effect ECOG 2—CL/F” value ([4]; estimate (%RSE)) was −0.171 (36.2). The “Covariate effect Healthy subject—CL/F” value ([4]; estimate (%RSE)) was 0.467 (19.3), the “Covariate effect Healthy subject—Vp/F” value ([4]; estimate (%RSE)) was −0.556 (5.59) and the “Covariate effect PPI—F1 (relative bioavailability)” value ([4]; estimate (%RSE)) was −0.358 (7.01). The “BOV on MTT” value ([4]; remaining variability in absorption not related to PPIs) was 118%.
